From ChEMBL document CHEMBL4373663, “New N-phenyl-4,5-dibromopyrrolamides as DNA gyrase B inhibitors” (Medchemcomm, 2019)
The source made the active and inactive calls. The calls are words filed in the database; no cut-off is given here.

Legend:
DNA gyrase [1] = target: DNA gyrase (Escherichia coli, UniProt P0AES4+P0AES6); experiment: Inhibition of Escherichia coli DNA gyrase using relaxed pNO1 plasmid DNA as substrate incubated for 30 mins by fluorescence assay; type: protein-complex assay
[2] = target: DNA gyrase (Staphylococcus aureus) (UniProt P0A0K8+P20831); experiment: Inhibition of Staphylococcus aureus DNA gyrase using relaxed pNO1 plasmid DNA as substrate assessed as enzyme residual activity at 10 uM incubated for 30 mins by fluorescence assay relative to control; type: protein-complex assay
Escherichia coli [3] = experiment: Inhibition of Escherichia coli DNA topoisomerase 4 using supercoiled pNO1 plasmid DNA as substrate assessed as enzyme residual activity at 10 uM incubated for 30 mins by fluorescence assay relative to control
[4] = target: Topoisomerase IV (Staphylococcus aureus) (UniProt P0C1U9+P0C1S7); experiment: Inhibition of Staphylococcus aureus DNA topoisomerase 4 using supercoiled pNO1 plasmid DNA as substrate assessed as enzyme residual activity at 10 uM incubated for 30 mins by fluorescence assay relative to control; type: protein-complex assay
Escherichia coli [5] = experiment: Antibacterial activity against Escherichia coli ATCC 25922 assessed as reduction in bacterial growth at 50 uM incubated for 24 hrs by broth microdilution assay relative to control; type: functional
Outline: (§1)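 Clinical control strains kept on cation-adjusted Mueller Hinton agar slants. Before the assay, suspensions were grown in cation-adjusted Mueller Hinton broth at 37 °C for 16–20 h at 100 rpm. Broth microdilution in 96-well format followed CLSI guidelines. Each compound was tested at 50 μM, and the result was expressed as percentage inhibition of bacterial growth.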

Enterococcus faecalis = experiment: Antibacterial activity against Enterococcus faecalis ATCC 29212 assessed as reduction in bacterial growth at 50 uM incubated for 24 hrs by broth microdilution assay relative to control; type: functional; outline: as §1
Staphylococcus aureus = experiment: Antibacterial activity against Staphylococcus aureus ATCC 25923 assessed as bacterial growth at 50 uM incubated for 24 hrs by broth microdilution assay; type: functional, organism-based; outline: as §1
Pseudomonas aeruginosa = experiment: Antibacterial activity against Pseudomonas aeruginosa ATCC 27853 assessed as bacterial growth at 50 uM incubated for 24 hrs by broth microdilution assay; type: functional, organism-based; outline: as §1
[6] = target: DNA gyrase (Escherichia coli) (UniProt P0AES6+P0AES4); experiment: Inhibition of Escherichia coli DNA gyrase using relaxed pNO1 plasmid DNA as substrate assessed as enzyme residual activity at 10 uM incubated for 30 mins by fluorescence assay relative to control; type: protein-complex assay
DNA gyrase [7] = target: DNA gyrase (Staphylococcus aureus, UniProt P0A0K8+P20831); experiment: Inhibition of Staphylococcus aureus DNA gyrase using relaxed pNO1 plasmid DNA as substrate incubated for 30 mins by fluorescence assay; type: protein-complex assay
[8] = Inhibition of Escherichia coli DNA topoisomerase 4 using supercoiled pNO1 plasmid DNA as substrate incubated for 30 mins by fluorescence assay
Topoisomerase IV = Topoisomerase IV (Staphylococcus aureus, UniProt P0C1S7+P0C1U9); experiment: Inhibition of Staphylococcus aureus DNA topoisomerase 4 using supercoiled pNO1 plasmid DNA as substrate incubated for 30 mins by fluorescence assay; type: protein-complex assay

Row | SMILES | Activity [2] | Activity [6] | IC50 (DNA gyrase [1]) | Activity (Escherichia coli [3]) | Activity [4] | inhibition at 50 µM (Escherichia coli [5]; ATCC 25922, 24 h) | inhibition (Enterococcus faecalis) | inhibition (Staphylococcus aureus) | inhibition (Pseudomonas aeruginosa) | inhibition (Escherichia coli [5]) | IC50 (DNA gyrase [7]) | IC50 [8] | IC50 (Topoisomerase IV) | inhibition at 50 µM (Enterococcus faecalis; ATCC 29212, 24 h)
1 | Cc1nc(-c2cc(NC(=O)Cc3n[nH]c(=O)o3)ccc2NC(=O)c2cc(Br)c(Br)[nH]2)no1 |  |  | 45 nM | 91% | 60% |  | inactive | inactive | inactive | inactive | 11000 nM |  |  | 
2 | O=C(Nc1ccc(OCc2n[nH]c(=O)o2)cc1)c1cc(Br)c(Br)[nH]1 |  |  | 8600 nM |  |  |  | inactive | inactive | inactive | inactive |  |  |  | 
3 | Cc1nc(-c2cc(NC(=O)CC(=O)O)ccc2NC(=O)c2cc(Br)c(Br)[nH]2)no1 |  |  | 20 nM |  |  |  | inactive | inactive | inactive | inactive | 1400 nM | 11000 nM | 14000 nM | 
4 | COC(=O)CC(=O)Nc1ccc(NC(=O)c2cc(Br)c(Br)[nH]2)c(-c2noc(C)n2)c1 |  |  | 86 nM | 72% | 100% |  | inactive | inactive | inactive | inactive | 63000 nM |  |  | 
5 | COC(=O)COc1ccc(NC(=O)c2cc(Br)c(Br)[nH]2)c(OCc2ccccc2)c1 |  | 100% |  |  |  |  |  |  |  |  |  |  |  | 
6 | NNC(=O)COc1ccc(NC(=O)c2cc(Br)c(Br)[nH]2)cc1 |  | 100% |  |  |  |  |  |  |  |  |  |  |  | 

Further lines, with some results ahead:

Row | Activity [2] | Activity [6] | SMILES | IC50 (DNA gyrase [1]) | Activity (Escherichia coli [3]) | Activity [4] | inhibition at 50 µM (Escherichia coli [5]; ATCC 25922, 24 h) | inhibition (Enterococcus faecalis) | inhibition (Staphylococcus aureus) | inhibition (Pseudomonas aeruginosa) | inhibition (Escherichia coli [5]) | IC50 (DNA gyrase [7]) | IC50 [8] | IC50 (Topoisomerase IV) | inhibition at 50 µM (Enterococcus faecalis; ATCC 29212, 24 h)
7 | 80% |  | Cc1nc(-c2cc(NC(=O)CC(=O)NN)ccc2NC(=O)c2cc(Br)c(Br)[nH]2)no1 | 140 nM | 88% | 98% | 16% | inactive | inactive | inactive |  |  |  |  | 
8 |  | 85% | O=C(Nc1ccc(OCc2n[nH]c(=O)o2)cc1OCc1ccccc1)c1cc(Br)c(Br)[nH]1 |  |  |  |  | inactive | inactive | inactive | inactive |  |  |  | 
9 |  | 100% | NNC(=O)COc1ccc(NC(=O)c2cc(Br)c(Br)[nH]2)c(OCc2ccccc2)c1 |  |  |  |  |  |  |  |  |  |  |  | 
10 | 87% |  | O=C(O)COc1ccc(NC(=O)c2cc(Br)c(Br)[nH]2)c(OCc2ccccc2)c1 | 860 nM | 84% | 92% |  |  | inactive | inactive | inactive |  |  |  | 25%
